Published values from different studies.
Target: Fibroblast growth factor receptor 2 (FGFR2, Homo sapiens, UniProt P21802)

Structure (SMILES)	assay	conditions	measurement	value
Cc1nn(C)cc1-c1nc2c(N3CCN(Cc4ccc(Cl)cc4)CC3)c(Cl)cnc2[nH]1	binding, competition with immobilised ligand	1 µM	remaining binding	45%
COCc1c(-c2cc3cc(C)cc(OC)c3s2)c2c(N)ncnn2c1CN1CCNC(=O)C1	cell-free assay, competition with immobilised ligand	1 µM	inhibition	99.8%
C#Cc1n[nH]c2c(-c3cn([C@@H](C)c4ccccc4)c(=O)[nH]c3=O)cc(F)cc12	enzyme activity, inhibitor	0.1 µM	inhibition	1.6%
COc1ncccc1-c1cnn2ccc(N3CCN(C(=O)OC(C)C)CC3)nc12	binding, competition with immobilised ligand	1 µM	remaining binding	82%
C#Cc1n[nH]c2c(-c3cn([C@@H](C)c4ccccn4)c(=O)[nH]c3=O)cc(F)cc12	enzyme activity, inhibitor	0.1 µM	inhibition	4.2%
Cn1cc(-c2cc(F)cc(N3CCn4c(cc5c4CCCC5)C3=O)c2CO)cc(Nc2ccc(N3CCN(C4COC4)CC3)cn2)c1=O	enzyme activity, inhibitor	0.1 µM	inhibition	15%
Nc1ncc(-c2nc(N3CCOCC3)nc(N3CCOCC3)n2)c(C(F)F)n1	cell-free assay, competition with immobilised ligand	10 µM	remaining binding	90%
N#CC1(c2ccccn2)CCN(Cc2cc(C(=O)O)c(=O)n3ccccc23)CC1	cell-free assay, competition with immobilised ligand	1 µM	remaining binding	100%
CC(C)(C)c1cc(C=C(C#N)C#N)cc(Br)c1O	enzyme activity, inhibitor	0.5 µM	remaining activity	96.4%
Cn1cncc1[C@](O)(COc1ccc(C#N)cc1-c1ccc(OC(F)(F)F)cc1)c1ccc(C#N)cc1	cell-free assay, competition with immobilised ligand	1 µM	remaining binding	86%
Cn1cc(-c2cccc(N3CCc4c(sc5c4CC(C)(C)C5)C3=O)c2CO)cc(Nc2ccncn2)c1=O	enzyme activity, inhibitor	1 µM	inhibition	14%
O=c1[nH]c2ccccc2n1C1CCN(Cc2ccc(-c3[nH]c4cc5ncnc5cc4nc3-c3ccccc3)cc2)CC1	cell-free assay	0.5 µM	remaining signal	94.2%
